{"source": "ChEMBL document CHEMBL1145922", "about": "“1,2-benzisoxazole phosphorodiamidates as novel anticancer prodrugs requiring bioreductive activation” (J Med Chem, 2003)", "organism": "Rattus norvegicus", "assay": "Percent inhibition of formation of compound upon incubation of 15 with phenobarbit-induced rat liver microsomal fraction in hypoxic condition in presence of SKF-525A at a concentration of 2 mM", "type": "functional", "summary_of_the_method": "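Phenobarbital-induced rat liver microsomes; inhibitors SKF-525A (in methanol) or pCMBA (in DMF) at 0–4 mM final. pCMBA preincubated 30 min before NADPH; SKF-525A incubated 15 min with microsomes and NADPH. Hypoxic samples nitrogen-purged. Substrate 2.5 mM added, 30 min at 37 °C. Ketone metabolite by HPLC at 254 nm as percent of substrate; % inhibition relative to no inhibitor. Mean of two experiments.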"}
{"smiles": "CCC(=O)c1ccccc1O", "values": [{"measurement": "inhibition", "value": 29, "unit": "%"}]}
